Consider one molecule from ChEMBL document CHEMBL4118251 (J Med Chem, 2018).

Molecules are shown by their SMILES.

Series [1] in a line: Plasma concentration in diet-induced obesity cynomolgus monkey model at 8 ug/kg, sc for 6 weeks measured 2 hrs post dose on day 43 by LC-MS analysis. Format: ADME, organism-based, Macaca fascicularis. Particulars: 0.008 mg/kg. Put shortly: (§1)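 Obese diabetic cynomolgus monkeys were dosed once daily sc with PBS-diluted drug for 6 weeks. On day 43, blood was drawn just before dosing and at 1, 2, 4, 8 and 22 h after, into EDTA-2K tubes. Plasma was separated at 2500 × g for 10 min at 4 °C. The dual agonist was measured by LC-MS after protein precipitation; liraglutide was measured by ELISA.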

Series [2] is described as follows: Plasma concentration in diet-induced obesity cynomolgus monkey model at 8 ug/kg, sc for 6 weeks measured 4 hrs post dose on day 43 by LC-MS analysis. The note with it: 0.008 mg/kg. Format: ADME, organism-based, Macaca fascicularis. The procedure, abridged:
as §1

Series [3] is described as follows: Ratio of EC50 for monkey glucagon receptor expressed in HEK293 cells to EC50 for human glucagon receptor expressed in HEK293 cells. Format: cell-based. Put shortly: (§2)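 HEK293 lines stably expressing human or monkey receptor were detached with accutase. Cells were resuspended at 400 000 cells/mL in HBSS/20 mM HEPES/0.1% BSA/2 mM IBMX and exposed to peptide for 30 min at room temperature. cAMP was read by HTRF (665/620 nm) after 1 h lysis.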

Series [4] can be described thus: Solubility in pH 4.5 acetate buffer at 10 mg/ml after 2 hrs in presence of 0.5% phenol by UPLC-UV analysis. In kind it is physicochemical. Put shortly:
(§3)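 Buffers were 100 mM sodium acetate pH 4.5 or 100 mM sodium phosphate pH 7.4, with or without 0.5% phenol. Solid peptide was dispersed at 10 mg/mL, with content corrected by UPLC-MS and ion chromatography, and gently agitated for 2 h. After centrifugation (15 min, 3000 rcf), the supernatant was diluted 1:10 and quantified by UPLC-UV against a DMSO standard curve.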

The subject of series [5] is Cynomolgus monkey. The series can be described thus: Antiobesity activity in diet-induced obesity cynomolgus monkey model assessed as reduction in body weight at 1.5 ug/kg on day 1 to 3, 3 ug/kg on day 4 to 6, 4.5 ug/kg on day 7 to 9, 6 ug/kg from day 10 to 17 and 8 ug/kg on day 18 to 42 administered sc once daily measured every 3 to 4 days during compound dosing relative to control. Format: functional, Macaca fascicularis. On the set-up: scale not given: the % may be the effect or the level left. The procedure, abridged: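 Obese diabetic cynomolgus monkeys were offered about 680 kcal/day. They were block-randomized into 3 groups by body weight, fasted glucose and %HbA1C. Dosing was once daily sc in PBS vehicle over a 6-week study with ramped doses. Food and water intake were logged daily, and body weight was measured every 3–4 days. Two insulin-requiring vehicle animals were excluded.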

Another series addresses Glucagon receptor (Homo sapiens, UniProt P47871). Kind of series: Agonist activity at human glucagon receptor expressed in HEK293 cells assessed as cAMP accumulation after 30 mins by HTRF assay. Format: functional, cell-based.
A short description of series [6]: Plasma concentration in diet-induced obesity cynomolgus monkey model at 8 ug/kg, sc for 6 weeks measured […] dose on day 43 by LC-MS analysis. Format: ADME, organism-based, Macaca fascicularis. Particulars: 0.008 mg/kg. Put shortly:
as §1

Series [7] concerns the target Glucagon-like peptide 1 receptor (Macaca fascicularis, UniProt F8V479). The series can be described thus: Agonist activity at monkey GLP1R expressed in HEK293 cells assessed as cAMP accumulation after 30 mins by HTRF assay. In kind it is cell-based, Macaca mulatta. Background: Changes in cAMP serve as a functional read-out for many G protein-coupled receptors.
Series [8] can be described thus: Solubility in pH 4.5 acetate buffer at 10 mg/ml after 2 hrs by UPLC-UV analysis. Format: physicochemical. The procedure, abridged: as §3
Series [9] in a line: AUC (0 to 22 hrs) in diet-induced obesity cynomolgus monkey model at 8 ug/kg, sc for 6 weeks on day 43 by LC-MS analysis. Set-up: dose 8 ug/kg, time < 22 hr, route subcutaneous. The note with it: in vivo, 0.008 mg/kg. In kind it is ADME, organism-based, Macaca fascicularis. The procedure, abridged:
as §1

A short description of series [10]: Plasma concentration in diet-induced obesity cynomolgus monkey model at 8 ug/kg, sc for 6 weeks measured 22 hrs post dose on day 43 by LC-MS analysis. Format: ADME, organism-based, Macaca fascicularis. Particulars: 0.008 mg/kg. The procedure, abridged: as §1
Series [11] is described as follows: Agonist activity at monkey GIP receptor expressed in HEK293 cells assessed as cAMP accumulation after 30 mins by HTRF assay. In kind it is cell-based, Macaca mulatta. The note with it: Macaca mulatta, HEK293, 0.5 h. Put shortly:
as §2

Series [12] is described as follows: Plasma concentration in diet-induced obesity cynomolgus monkey model at 8 ug/kg, sc for 6 weeks measured 1 hr post dose on day 43 by LC-MS analysis. Format: ADME, organism-based, Macaca fascicularis. The note with it: 0.008 mg/kg. The procedure, abridged:
as §1

Series [13] concerns the target Glucagon-like peptide 1 receptor (Homo sapiens, UniProt P43220). Kind of series: Agonist activity at human GLP1R expressed in HEK293 cells assessed as cAMP accumulation after 30 mins by HTRF assay. Format: functional, cell-based.
A short description of series [14]: Solubility in pH 4.5 acetate buffer at 10 mg/ml after 2 hrs in presence of 0.5% phenol by UPLC-UV analysis.
The target in series [15] is T1, Gastric inhibitory polypeptide receptor (Homo sapiens, UniProt P48546).
T1 sequence (P48546 whole entry): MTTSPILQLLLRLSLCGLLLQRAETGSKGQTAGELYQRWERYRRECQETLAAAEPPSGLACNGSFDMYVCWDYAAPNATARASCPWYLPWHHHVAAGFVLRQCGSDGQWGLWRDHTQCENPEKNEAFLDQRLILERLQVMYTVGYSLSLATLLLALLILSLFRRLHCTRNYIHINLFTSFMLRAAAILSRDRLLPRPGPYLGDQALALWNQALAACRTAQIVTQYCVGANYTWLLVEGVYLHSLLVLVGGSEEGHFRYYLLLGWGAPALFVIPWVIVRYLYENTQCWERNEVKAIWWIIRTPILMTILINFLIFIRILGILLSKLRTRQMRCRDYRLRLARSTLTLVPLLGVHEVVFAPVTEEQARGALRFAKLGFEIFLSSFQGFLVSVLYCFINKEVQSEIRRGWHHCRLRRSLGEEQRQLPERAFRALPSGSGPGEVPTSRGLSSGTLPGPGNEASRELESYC
The series can be described thus: Agonist activity at human GIP receptor expressed in HEK293 cells assessed as cAMP accumulation after 30 mins by HTRF assay. Format: functional, cell-based.

Series [16] can be described thus: Plasma concentration in diet-induced obesity cynomolgus monkey model at 8 ug/kg, sc for 6 weeks measured 8 hrs post dose on day 43 by LC-MS analysis. Format: ADME, organism-based, Macaca fascicularis. The note with it: 0.008 mg/kg. Put shortly: as §1
Series [17] deals with Cynomolgus monkey. Kind of series: Hypoglycemic activity in diet-induced obesity cynomolgus monkey model assessed as plasma HbA1c level at 1.5 ug/kg on day 1 to 3, 3 ug/kg on day 4 to 6, 4.5 ug/kg on day 7 to 9, 6 ug/kg from day 10 to 17 and 8 ug/kg on day 18 to 42 administered sc once daily measured on day 43 post last dose (reference value: 8.7 +/- 0.8%). Format: functional, Macaca fascicularis.

The nature of series [18]: Agonist activity at monkey glucagon receptor expressed in HEK293 cells assessed as cAMP accumulation after 30 mins by HTRF assay. Format: cell-based, Macaca mulatta. Particulars: Macaca mulatta, HEK293, 0.5 h. Put shortly:
as §2

Series [19] can be described thus: Solubility in pH 4.5 acetate buffer at 10 mg/ml after 2 hrs by UPLC-UV analysis.
The species entered for another series is Homo sapiens. The series can be described thus: Selectivity ratio of EC50 for human glucagon receptor expressed in HEK293 cells to EC50 for human GLP1R expressed in HEK293 cells. In kind it is cell-based. Put shortly: as §2
The test system of series [20] is Cynomolgus monkey. Kind of series: Potency index, ratio of liraglutide dose to compound dose for antiobesity activity in diet-induced obesity cynomolgus monkey model assessed as reduction in body weight administered sc once daily measured every 3 to 4 days during compound dosing. In kind it is functional, Macaca fascicularis.

Chain of Glucagon receptor (P47871 whole entry): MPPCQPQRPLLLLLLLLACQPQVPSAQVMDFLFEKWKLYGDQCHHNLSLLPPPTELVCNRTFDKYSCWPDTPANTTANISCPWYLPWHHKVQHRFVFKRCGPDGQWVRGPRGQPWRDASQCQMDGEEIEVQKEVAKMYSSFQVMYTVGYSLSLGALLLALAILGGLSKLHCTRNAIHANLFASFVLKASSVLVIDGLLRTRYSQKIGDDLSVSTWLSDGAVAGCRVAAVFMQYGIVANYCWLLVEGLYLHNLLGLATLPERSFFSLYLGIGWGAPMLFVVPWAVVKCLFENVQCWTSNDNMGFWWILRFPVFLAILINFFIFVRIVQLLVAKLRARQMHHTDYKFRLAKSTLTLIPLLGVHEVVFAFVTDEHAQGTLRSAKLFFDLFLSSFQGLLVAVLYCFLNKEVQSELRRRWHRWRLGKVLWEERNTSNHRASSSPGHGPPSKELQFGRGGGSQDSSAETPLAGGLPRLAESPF
Chain of Glucagon-like peptide 1 receptor (Macaca fascicularis, UniProt F8V479) (F8V479 whole entry): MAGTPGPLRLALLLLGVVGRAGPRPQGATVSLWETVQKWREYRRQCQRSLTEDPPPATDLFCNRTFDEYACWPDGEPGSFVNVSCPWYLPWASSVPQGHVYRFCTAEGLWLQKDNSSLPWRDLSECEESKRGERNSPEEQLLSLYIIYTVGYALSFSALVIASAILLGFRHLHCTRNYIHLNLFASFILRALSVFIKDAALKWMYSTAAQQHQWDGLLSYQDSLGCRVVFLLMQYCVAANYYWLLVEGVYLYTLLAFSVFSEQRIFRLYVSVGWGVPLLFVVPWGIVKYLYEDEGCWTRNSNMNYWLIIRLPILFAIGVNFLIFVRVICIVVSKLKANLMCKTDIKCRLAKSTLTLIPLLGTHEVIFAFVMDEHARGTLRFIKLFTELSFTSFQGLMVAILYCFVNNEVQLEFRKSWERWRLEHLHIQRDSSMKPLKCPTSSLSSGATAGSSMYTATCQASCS
Chain of Glucagon-like peptide 1 receptor (Homo sapiens, UniProt P43220) (P43220 whole entry): as the sequence (F8V479 whole entry) above, with T4A, V17M, N135S, S143F, G225S, V228L, F260L, R264W, V272I counted along it

As for `CCCCCCCCCCCCCCCCC(=O)[C@H](CCN[C@@H](CCC(=O)NCCCC[C@H](NC(=O)[C@H](CCC(N)=O)NC(=O)[C@H](CCCCN)NC(=O)[C@H](CO)NC(=O)[C@H](CC(C)C)NC(=O)[C@H](CC(=O)O)NC(=O)[C@H](CO)NC(=O)[C@@H](NC(=O)[C@H](Cc1ccccc1)NC(=O)[C@@H](NC(=O)CNC(=O)[C@H](CCC(N)=O)NC(=O)C(C)(C)NC(=O)[C@@H](N)Cc1cnc[nH]1)[C@@H](C)O)[C@@H](C)O)C(=O)N[C@@H](CC(=O)O)C(=O)N[C@@H](CCC(=O)O)C(=O)N[C@@H](CCC(N)=O)C(=O)N[C@@H](CCCNC(=N)N)C(=O)N[C@@H](C)C(=O)N[C@@H](CCCCN)C(=O)N[C@@H](CC(C)C)C(=O)N[C@@H](Cc1ccccc1)C(=O)N[C@H](C(=O)N[C@@H](CCC(=O)O)C(=O)N[C@@H](Cc1c[nH]c2ccccc12)C(=O)N[C@@H](CC(C)C)C(=O)NC(C)(C)C(=O)N[C@@H](C)C(=O)NCC(=O)NCC(=O)N1CCC[C@H]1C(=O)N1CCC[C@H]1C(=O)N[C@@H](CO)C(=O)N[C@@H](C)C(=O)N[C@@H](CCCCN)C(=O)N1CCC[C@H]1C(=O)N1CCC[C@H]1C(=O)N1CCC[C@H]1C(=O)N[C@@H](CCCCN)C(N)=O)[C@@H](C)CC)C(=O)O)C(=O)O`, the concentration at 2 h in series [1] was 28 ng/mL. The concentration at 4 h in series [2] was found to be 24.3 ng/mL. Also, the Ratio EC50 in series [3] was 4; in the series listed under Homo sapiens it was 10 to 15. Also, the solubility at 2 h in series [4], in series [8], in [14] and in series [19] was at least 10000 µg/mL in each case. The Activity in the series on Cynomolgus monkey [5] is listed as 6.9%; with Cynomolgus monkey [17], 7.1%. In addition, the EC50 on Glucagon receptor worked out at 0.029 nM; in series [7] it was 0.002 nM; in [11], 2.05 nM; in series [13], 0.0018 nM; in series [15] it was 2.03 nM; in [18] it was 0.129 nM. Further, in [6], the concentration at 1008 h is 0.66 ng/mL. Further, the AUC at 22 h in series [9] was 254 ng·h/mL. This molecule registered a concentration at 22 h in series [10] of 0.69 ng/mL. In [12], this molecule gave a concentration at 1 h of 21.6 ng/mL. The molecule also gave a concentration at 8 h in series [16] of 12.4 ng/mL. Also, the Ratio in the series on Cynomolgus monkey [20] worked out at 5.

The solubility is the concentration that dissolves in the medium under given conditions. The term EC50 denotes the concentration that produces a half-maximal response. The term AUC denotes the area under the concentration-time curve, a measure of exposure.
